Laboratory results reported in ChEMBL document CHEMBL1121400, “Quantitative structure--activity correlations of rifamycins as inhibitors of viral RNA-directed DNA polymerase and mammalian alpha and beta DNA polymerases” (J Med Chem, 1980).

Assays:
[1] = target: DNA polymerase beta (Mus musculus) (UniProt Q8K409); experiment: The logarithm of the reciprocal of the concentration which produces 50% inhibition of mammalian beta DNA polymerase.
Procedure, shortened: (§1)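 Mammalian α or β DNA polymerase in 100 µL reaction: enzyme in 50% glycerol, 1 mM DTT, 0.5 M KCl, Tris-HCl pH 7.5; Me2SO compound; cocktail with MnCl2, NaF, [3H]dGTP, poly(2'-O-methylC)·d(pG)12-18 template. Compound added first, then enzyme, then cocktail; 45 min at 37 °C. Product radioactivity, background-corrected against Me2SO controls; 50% concentration from triplicate five-dose curves, 10^-3–10^-7 M, expressed as log(1/C).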

[2] = target: Gag-Pol polyprotein (Woolly monkey sarcoma virus, UniProt P03359); experiment: Ability to inhibit simian sarcoma virus reverse transcriptase; conditions: read-out: IC50
Gag-Pol polyprotein, sequence (P03359 642-1310 limits assumed): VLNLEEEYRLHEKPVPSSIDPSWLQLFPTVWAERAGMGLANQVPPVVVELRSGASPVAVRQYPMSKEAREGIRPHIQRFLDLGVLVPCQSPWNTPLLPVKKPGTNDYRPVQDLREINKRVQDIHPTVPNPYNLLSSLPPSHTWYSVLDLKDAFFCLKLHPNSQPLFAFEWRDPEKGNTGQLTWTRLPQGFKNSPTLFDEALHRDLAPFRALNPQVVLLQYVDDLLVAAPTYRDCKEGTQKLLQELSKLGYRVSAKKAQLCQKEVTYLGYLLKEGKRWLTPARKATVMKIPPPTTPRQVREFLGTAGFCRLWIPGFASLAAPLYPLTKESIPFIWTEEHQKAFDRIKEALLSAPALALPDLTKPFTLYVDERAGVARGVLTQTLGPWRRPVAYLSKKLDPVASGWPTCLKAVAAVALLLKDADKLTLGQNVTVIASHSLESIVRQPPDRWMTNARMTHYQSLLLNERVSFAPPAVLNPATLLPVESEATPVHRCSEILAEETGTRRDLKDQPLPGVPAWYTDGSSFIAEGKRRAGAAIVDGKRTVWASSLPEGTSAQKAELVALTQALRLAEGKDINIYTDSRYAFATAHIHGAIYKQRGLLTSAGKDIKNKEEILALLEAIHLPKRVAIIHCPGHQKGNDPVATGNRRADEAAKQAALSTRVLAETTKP
Procedure, shortened: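 Purified SSV-1 RNA-dependent DNA polymerase from 71 AP1 culture fluids, in 20% glycerol, 1 mM dithiothreitol, 1 mg/mL BSA and 50 mM Tris-HCl pH 7.5, was held 10 min on ice with inhibitor in Me2SO. Mn2+/[3H]dGTP cocktail with poly(2'-O-methylcytidylic acid)·d(pG)12-18 template was added, then 45 min at 37 °C. Background-corrected triplicate dose series; the 50% inhibition concentration was extrapolated.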

[3] = target: Gag-Pol polyprotein (Woolly monkey sarcoma virus) (UniProt P03359); experiment: Inhibition of simian sarcoma virus reverse transcriptase
Gag-Pol polyprotein (Woolly monkey sarcoma virus), sequence (P03359 whole entry): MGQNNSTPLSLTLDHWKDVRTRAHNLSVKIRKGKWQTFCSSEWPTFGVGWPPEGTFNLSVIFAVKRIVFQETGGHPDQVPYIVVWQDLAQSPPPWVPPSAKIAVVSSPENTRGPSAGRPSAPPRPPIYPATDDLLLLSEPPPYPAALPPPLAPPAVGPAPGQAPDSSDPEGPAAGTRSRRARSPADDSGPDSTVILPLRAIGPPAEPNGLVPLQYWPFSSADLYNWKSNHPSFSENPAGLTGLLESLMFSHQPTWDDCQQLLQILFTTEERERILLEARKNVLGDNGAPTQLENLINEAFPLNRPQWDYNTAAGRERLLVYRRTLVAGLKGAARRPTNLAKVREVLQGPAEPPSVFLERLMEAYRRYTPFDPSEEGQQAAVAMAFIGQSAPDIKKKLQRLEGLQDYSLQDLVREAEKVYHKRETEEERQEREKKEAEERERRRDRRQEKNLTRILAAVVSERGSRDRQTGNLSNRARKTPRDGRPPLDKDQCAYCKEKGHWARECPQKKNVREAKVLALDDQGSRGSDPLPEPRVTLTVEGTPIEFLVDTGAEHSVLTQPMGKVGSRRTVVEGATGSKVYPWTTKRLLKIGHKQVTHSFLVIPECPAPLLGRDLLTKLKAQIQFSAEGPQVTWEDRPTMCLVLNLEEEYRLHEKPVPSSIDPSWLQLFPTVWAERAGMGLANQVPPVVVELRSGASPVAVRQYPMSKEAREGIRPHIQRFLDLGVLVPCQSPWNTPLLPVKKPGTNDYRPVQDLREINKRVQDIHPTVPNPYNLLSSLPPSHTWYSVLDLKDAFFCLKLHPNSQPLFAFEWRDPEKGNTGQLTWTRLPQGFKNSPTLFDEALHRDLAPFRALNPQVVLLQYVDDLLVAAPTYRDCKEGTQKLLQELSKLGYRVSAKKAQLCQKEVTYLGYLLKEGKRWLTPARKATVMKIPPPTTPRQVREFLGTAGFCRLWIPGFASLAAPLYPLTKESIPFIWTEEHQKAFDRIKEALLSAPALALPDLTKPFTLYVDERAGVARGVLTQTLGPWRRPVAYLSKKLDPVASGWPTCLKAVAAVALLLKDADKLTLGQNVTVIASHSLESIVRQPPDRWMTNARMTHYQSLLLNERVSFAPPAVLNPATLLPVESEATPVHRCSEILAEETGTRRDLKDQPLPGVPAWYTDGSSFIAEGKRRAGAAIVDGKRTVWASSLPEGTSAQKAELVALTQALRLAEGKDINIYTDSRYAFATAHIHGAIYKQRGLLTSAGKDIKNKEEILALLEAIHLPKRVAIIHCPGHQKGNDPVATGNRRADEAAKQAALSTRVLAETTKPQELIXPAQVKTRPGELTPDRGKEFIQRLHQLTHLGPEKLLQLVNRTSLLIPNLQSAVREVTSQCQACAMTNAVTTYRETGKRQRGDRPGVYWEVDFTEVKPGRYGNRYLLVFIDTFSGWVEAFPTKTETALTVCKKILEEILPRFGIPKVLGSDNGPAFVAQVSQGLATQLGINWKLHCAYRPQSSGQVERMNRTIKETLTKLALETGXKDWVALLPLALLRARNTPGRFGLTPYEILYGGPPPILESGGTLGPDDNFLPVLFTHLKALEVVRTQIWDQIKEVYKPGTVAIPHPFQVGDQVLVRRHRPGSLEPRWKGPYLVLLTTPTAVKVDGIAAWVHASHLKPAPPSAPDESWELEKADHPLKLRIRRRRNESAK
Procedure, shortened: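 SSV-1 RNA-dependent DNA polymerase purified from tissue culture fluid of 71 AP1 cells. 50 µL reaction containing 20% glycerol, 1 mM DTT, BSA, Tris-HCl pH 7.5, MnCl2, KCl, NaF, [3H]dGTP and poly(2'-O-methylC)·d(pG)12-18. Compound in Me2SO is mixed with enzyme on ice for 10 min before the cocktail is added, then incubated 45 min at 37 °C. Radioactivity in product; 50% inhibitory concentration from triplicate dose–response curves spanning 10^-3 to 10^-7 M.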

[4] = The logarithm of the reciprocal of the concentration which produces 50% inhibition of mammalian alpha DNA polymerase.; procedure, shortened: as §1
[5] = Ability to inhibit mouse alpha DNA polymerase
Procedure, shortened: (§2)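 Enzyme in 50% glycerol, 1 mM dithiothreitol, 0.5 M KCl and 50 mM Tris-HCl pH 7.5 was premixed with inhibitor in 100% Me2SO and held on ice 10 min. Cocktail (MnCl2, KCl, NaF, BSA, [3H]dGTP, poly(2'-O-methylcytidylic acid)·d(pG)12-18) was then added. Incubation was 45 min at 37 °C.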

[6] = Partition coefficient (logP); conditions: octanol/water, logP
[7] = target: DNA polymerase beta (Mus musculus, UniProt Q8K409); experiment: Ability to inhibit mouse beta DNA polymerase; procedure, shortened: as §2

COC1/C=C/OC2(C)Oc3c(C)c(O)c4c(O)c(c(/C=N/N5C(C)CN(Cc6ccccc6)CC5C)cc4c3C2=O)NC(=O)/C(C)=C\C=C\C(C)C(O)C(C)C(O)C(C)C(OC(C)=O)C1C (stereo unspecified)
Log 1/C [1]: 4.68
IC50 [2]: 12.5 µM
Log 1/C [3]: 4.9
Log 1/C [4]: 4.42
IC50 [5]: 0.000038 M l-1
logP [6]: 4.28
IC50 ([7]; read-out: IC50): 21 µM

CCCCCCCCO/N=C/c1cc2c3c4c(C)c(O)c2c(O)c1NC(=O)/C(C)=C\C=C\C(C)C(O)C(C)C(O)C(C)C(OC(C)=O)C(C)C(OC)/C=C/OC(C)(O4)C3=O (stereo unspecified)
Log 1/C [1]: 4.89
IC50 [2]: 1 µM
Log 1/C [3]: 6
Log 1/C [4]: 4.94
IC50 [5]: 0.000015 M l-1
logP [6]: 5.2
IC50 ([7]; read-out: IC50): 13 µM

COC1/C=C/OC2(C)Oc3c(C)c(O)c4c(O)c(c(/C=N/N5CCN(N)CC5)cc4c3C2=O)NC(=O)/C(C)=C\C=C\C(C)C(O)C(C)C(O)C(C)C(OC(C)=O)C1C (stereo unspecified)
Log 1/C [1]: 4.8
IC50 [2]: 25 µM
Log 1/C [3]: 4.6
Log 1/C [4]: 3.78
IC50 [5]: 0.000165 M l-1
logP [6]: 2
IC50 ([7]; read-out: IC50): 16 µM

COc1cccc(CN2CCN(/N=C/c3cc4c5c6c(C)c(O)c4c(O)c3NC(=O)/C(C)=C\C=C\C(C)C(O)C(C)C(O)C(C)C(OC(C)=O)C(C)C(OC)/C=C/OC(C)(O6)C5=O)CC2)c1 (stereo unspecified)
Log 1/C [1]: 3.92
IC50 [2]: 10 µM
Log 1/C [3]: 5
Log 1/C [4]: 3.85
IC50 [5]: 0.00014 M l-1
logP [6]: 3.34
IC50 [7]: 0.00012 M l-1

COC1/C=C/OC2(C)Oc3c(C)c(O)c4c(O)c(c(/C=N/OC(c5ccccc5)c5ccccc5)cc4c3C2=O)NC(=O)/C(C)=C\C=C\C(C)C(O)C(C)C(O)C(C)C(OC(C)=O)C1C (stereo unspecified)
Log 1/C [1]: 5
IC50 [2]: 2.5 µM
Log 1/C [3]: 5.6
Log 1/C [4]: 4.62
IC50 [5]: 0.000024 M l-1
logP [6]: 4.96
IC50 ([7]; read-out: IC50): 10 µM

CCN(CC)Cc1cc2c3c4c(C)c(O)c2c(O)c1NC(=O)/C(C)=C\C=C\C(C)C(O)C(C)C(O)C(C)C(OC(C)=O)C(C)C(OC)/C=C/OC(C)(O4)C3=O (stereo unspecified)
Log 1/C [1]: 3
IC50 [2]: 40 µM
Log 1/C [3]: 4.4
Log 1/C [4]: 3
IC50 [5]: 0.001 M l-1
logP [6]: 1.55
IC50 [7]: 0.0011 M l-1

CCCN(CCC)/N=C/c1cc2c3c4c(C)c(O)c2c(O)c1NC(=O)/C(C)=C\C=C\C(C)C(O)C(C)C(O)C(C)C(OC(C)=O)C(C)C(OC)/C=C/OC(C)(O4)C3=O (stereo unspecified)
Log 1/C [1]: 4.35
IC50 [2]: 13.5 µM
Log 1/C [3]: 4.87
Log 1/C [4]: 4.19
IC50 [5]: 0.00006500000000000002 M l-1
logP [6]: 3.85
IC50 ([7]; read-out: IC50): 45 µM

COC1/C=C/OC2(C)Oc3c(C)c(O)c4c(O)c(c(C=O)cc4c3C2=O)NC(=O)/C(C)=C\C=C\C(C)C(O)C(C)C(O)C(C)C(OC(C)=O)C1C (stereo unspecified)
Log 1/C [1]: 2.99
IC50 [2]: 17 µM
Log 1/C [3]: 2.99
Log 1/C [4]: 2.99
IC50 [5]: 0.000102 M l-1
logP [6]: 0.13
IC50 [7]: 0.000104 M l-1
